Measured values from ChEMBL document CHEMBL1140401, “Synthesis and pharmacological evaluation of Tic-hydantoin derivatives as selective sigma1 ligands. Part 2” (Bioorg Med Chem Lett, 2005).

Tests used:
[1] = biological target: Sigma 2 receptor; experiment: Inhibitory activity against opioid sigma 2 receptor in rat cerebral cortex using [3H]DTG (+300 nM (+)pentazocine) as radio ligand at pH 7.5 for 120 min at 22 degree C; type: tissue-based
[2] = system: MRC5; experiment: Cytotoxicity against a human diploid embryonic lung cell line (MRC-5 cells) using the colorimetric MTT assay; type: functional
How it was run: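 MRC-5 human embryonic lung cells were exposed to the compounds, and viability was read by colorimetric MTT assay. The read-out is the CC50.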

[3] = biological target: Sigma non-opioid intracellular receptor 1 (Cavia porcellus) (UniProt Q60492); experiment: Selectivity index against opioid receptor sigma 1 versus cytotoxicity to that of inhibitory concentration
Chain of Sigma non-opioid intracellular receptor 1 (Cavia porcellus) (Q60492 whole entry, looked up): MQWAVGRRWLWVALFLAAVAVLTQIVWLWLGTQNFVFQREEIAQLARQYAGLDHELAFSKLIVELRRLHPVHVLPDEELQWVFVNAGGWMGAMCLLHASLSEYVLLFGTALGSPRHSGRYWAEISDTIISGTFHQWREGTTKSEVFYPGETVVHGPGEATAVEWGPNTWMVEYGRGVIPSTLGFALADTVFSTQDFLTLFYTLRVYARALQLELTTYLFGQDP

IC50 [1] [µM] | SMILES | CC50 [2] [µM] | IS [3]
0.358 | CN(CCCCc1ccccc1)CCN1C(=O)[C@@H]2Cc3ccccc3CN2C1=O | – | –
– | CN(CCCc1ccccc1)CCN1C(=O)[C@@H]2Cc3ccccc3CN2C1=O | 136 | 10000
0.502 | CN(CCCN1C(=O)[C@@H]2Cc3ccccc3CN2C1=O)Cc1ccccc1 | 196 | –
> 1 | O=C1[C@@H]2Cc3ccccc3CN2C(=O)N1CCN1CCCCC1 | – | –
> 0.1 | CN(CCCCN1C(=O)[C@@H]2Cc3ccccc3CN2C1=O)Cc1ccccc1 | – | –
– | CN(CCCCN1C(=O)[C@@H]2Cc3ccccc3CN2C1=O)CCc1ccccc1 | 106 | 10700
0.081 | CN(CCCCCN1C(=O)[C@@H]2Cc3ccccc3CN2C1=O)Cc1ccccc1 | 101 | 20200
> 1 | O=C1[C@@H]2Cc3ccccc3CN2C(=O)N1CCCNCc1ccccc1 | – | –
– | O=C1[C@@H]2Cc3ccccc3CN2C(=O)N1CCCNCCCCc1ccccc1 | 31 | 2950
0.021 | CN(CCCN1C(=O)[C@@H]2Cc3ccccc3CN2C1=O)CCc1ccccc1 | – | –
0.972 | CN(CCN1C(=O)[C@@H]2Cc3ccccc3CN2C1=O)Cc1ccccc1 | 107 | 23800
> 1 | CN(CCCCCc1ccccc1)CCN1C(=O)[C@@H]2Cc3ccccc3CN2C1=O | – | –
